Target: Heat shock protein HSP 90-beta (Homo sapiens) (UniProt P08238)
Test: Inhibition of HSP90 in human A431 cells overexpressing EGFR assessed as downregulation of CDK4 protein expression after 24 hrs by Western blot analysis
Assay type: cell-based
Details: A-431
Summary of the method: (§1)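 A431 cells treated 24 h after seeding for 24 h over a concentration range; 17-DMAG 0.2 µM as reference. Cells lysed in RIPA buffer with protease and phosphatase inhibitors, protein measured by Bradford. Equal protein run on SDS-PAGE and blotted to nitrocellulose, then probed for EGFR, Cdk4, Akt, Hsp70 and actin. ECL detection; densitometry normalized to β-actin. Run at least twice.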

Chain of Heat shock protein HSP 90-beta (Homo sapiens) (P08238 whole entry): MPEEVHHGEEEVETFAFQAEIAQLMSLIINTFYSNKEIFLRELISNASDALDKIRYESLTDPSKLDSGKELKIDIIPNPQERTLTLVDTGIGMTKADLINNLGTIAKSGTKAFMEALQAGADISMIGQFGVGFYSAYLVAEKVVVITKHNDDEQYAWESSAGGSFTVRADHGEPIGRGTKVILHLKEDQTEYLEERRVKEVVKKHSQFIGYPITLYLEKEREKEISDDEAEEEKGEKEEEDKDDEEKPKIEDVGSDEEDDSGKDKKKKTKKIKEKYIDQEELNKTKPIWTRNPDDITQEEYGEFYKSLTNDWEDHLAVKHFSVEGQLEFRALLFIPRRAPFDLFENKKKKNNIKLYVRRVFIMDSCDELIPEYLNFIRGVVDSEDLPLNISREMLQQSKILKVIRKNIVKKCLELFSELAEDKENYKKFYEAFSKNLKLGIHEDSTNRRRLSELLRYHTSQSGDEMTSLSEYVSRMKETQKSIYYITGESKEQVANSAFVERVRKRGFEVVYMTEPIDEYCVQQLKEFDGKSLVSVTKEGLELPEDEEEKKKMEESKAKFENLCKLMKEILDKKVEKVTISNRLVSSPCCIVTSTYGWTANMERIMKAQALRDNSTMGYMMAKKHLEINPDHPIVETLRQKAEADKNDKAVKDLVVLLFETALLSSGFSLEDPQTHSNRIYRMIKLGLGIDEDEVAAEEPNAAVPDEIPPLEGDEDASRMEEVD

| SMILES | inhibition |
| --- | --- |
| CCNC(=O)c1nnn(-c2cc(C(C)C)c(O)cc2O)c1-c1ccc(CN(CC)CC)cc1 | Dose-dependent effect |
| CCNC(=O)c1nnn(-c2cc(C(C)C)c(O)cc2O)c1-c1ccc(CNCC2CCCCC2)cc1 | Dose-dependent effect |
| CC(C)c1cc(-n2nnc(C(=O)NC3CCCC3)c2-c2ccc(CN3CCOCC3)cc2)c(O)cc1O | Dose-dependent effect |
| CCNC(=O)c1nnn(-c2cc(C(C)C)c(OC(C)=O)cc2OC(C)=O)c1-c1ccc(CN2CCOCC2)cc1 | Dose-dependent effect |
| CCNC(=O)c1nnn(-c2cc(C(C)C)c(O)cc2O)c1-c1ccc(CN2CCCCC2)cc1 | Dose-dependent effect |
| CCNC(=O)c1nnn(-c2cc(C(C)C)c(O)cc2O)c1-c1ccc(CNCCN2CCOCC2)cc1 | Dose-dependent effect |

Target: Heat shock protein HSP 90-beta (Homo sapiens) (UniProt P08238)
Test: Inhibition of HSP90 in human A431 cells overexpressing EGFR assessed as induction of HSP70 protein expression after 24 hrs by Western blot analysis
Assay type: cell-based
Details: A-431
Summary of the method: as §1

| SMILES | inhibition |
| --- | --- |
| CCNC(=O)c1nnn(-c2cc(C(C)C)c(O)cc2O)c1-c1ccc(CN(CC)CC)cc1 | Dose-dependent effect |
| CCNC(=O)c1nnn(-c2cc(C(C)C)c(O)cc2O)c1-c1ccc(CNCC2CCCCC2)cc1 | Dose-dependent effect |
| CC(C)c1cc(-n2nnc(C(=O)NC3CCCC3)c2-c2ccc(CN3CCOCC3)cc2)c(O)cc1O | Dose-dependent effect |
| CCNC(=O)c1nnn(-c2cc(C(C)C)c(OC(C)=O)cc2OC(C)=O)c1-c1ccc(CN2CCOCC2)cc1 | Dose-dependent effect |
| CCNC(=O)c1nnn(-c2cc(C(C)C)c(O)cc2O)c1-c1ccc(CN2CCCCC2)cc1 | Dose-dependent effect |
| CCNC(=O)c1nnn(-c2cc(C(C)C)c(O)cc2O)c1-c1ccc(CNCCN2CCOCC2)cc1 | Dose-dependent effect |

Tested on: NCI-H460
Test: Cytotoxicity against human NCI-H460 cells assessed as growth inhibition after 72 hrs by SRB assay
Assay type: functional, cell-based
Details: NCI-H460, 72 h
Summary of the method: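 NCI-H460 cells grown in RPMI-1640 with 10% heat-inactivated FBS, seeded at about 10% confluence and allowed 24 h recovery. Exposed to graded drug concentrations or solvent for 72 h. Surviving fraction measured by sulforhodamine B. IC50 is the concentration giving a 50% drop in cell number vs vehicle, from dose-response curve fitting; mean of n=4 with SD.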

| SMILES | IC50 |
| --- | --- |
| CCNC(=O)c1nnn(-c2cc(C(C)C)c(O)cc2O)c1-c1ccc(CN(CC)CC)cc1 | 11 nM |
| CCNC(=O)c1nnn(-c2cc(C(C)C)c(O)cc2O)c1-c1ccc(CNCC2CCCCC2)cc1 | 2.1 nM |
| CC(C)c1cc(-n2nncc2-c2ccc(CN3CCOCC3)cc2)c(O)cc1O | 150 nM |
| CCNC(=O)c1nnn(-c2cc(C(C)C)c(O)cc2O)c1-c1ccc(CN2CCC[C@H](O)C2)cc1 | 70 nM |
| CCNC(=O)c1nnn(-c2cc(C(C)C)c(O)cc2O)c1-c1ccc(CN2CC[C@H](N(C)C)C2)cc1 | 85 nM |
| CCNC(=O)c1nnn(-c2cc(C(C)C)c(O)cc2O)c1-c1ccc(Cn2ccnc2)cc1 | 28 nM |
| CCNC(=O)c1nnn(-c2cc(C(C)C)c(O)cc2O)c1-c1ccc(CN2CCCCC2CCO)cc1 (stereo unspecified) | 110 nM |
| CCNC(=O)c1nnn(-c2cc(C(C)C)c(O)cc2O)c1-c1ccc(CN2CCC[C@@H](O)C2)cc1 | 52 nM |
| CC(C)c1cc(-n2nncc2-c2ccc(CN3CCN(c4ccccc4)CC3)cc2)c(O)cc1O | 520 nM |
| CC(C)c1cc(-n2nnc(C(=O)NC3CCCCC3)c2-c2ccc(CN3CCOCC3)cc2)c(O)cc1O | 46 nM |
| CCNC(=O)c1nnn(-c2cc(C(C)C)c(O)cc2O)c1-c1ccc(CN2CCC(N(C)C)CC2)cc1 | 120 nM |
| CC(C)c1cc(-n2nncc2-c2ccc(CN3CCN(Cc4ccccc4)CC3)cc2)c(O)cc1O | 180 nM |
| CC(C)c1cc(-n2nnc(C(=O)NC3CCCC3)c2-c2ccc(CN3CCOCC3)cc2)c(O)cc1O | 14 nM |
| CC(C)c1cc(-n2nncc2-c2ccc(CN3CCCC(O)C3)cc2)c(O)cc1O (stereo unspecified) | 45 nM |
| CC(C)c1cc(-n2nnc(C(=O)NCCCl)c2-c2ccc(CN3CCOCC3)cc2)c(O)cc1O | 4.3 nM |
| CCNC(=O)c1nnn(-c2cc(C(C)C)c(O)cc2O)c1-c1ccc(CN2CCN(C)CC2)cc1 | 47 nM |

| SMILES | IC50 |
| --- | --- |
| CCNC(=O)c1nnn(-c2cc(C(C)C)c(O)cc2O)c1-c1ccc(CN(CC)CCO)cc1 | 56 nM |
| CCNC(=O)c1nnn(-c2cc(C(C)C)c(O)cc2O)c1-c1ccc(CN2CCNCC2)cc1 | 250 nM |
| CCNC(=O)c1nnn(-c2cc(C(C)C)c(O)cc2O)c1-c1ccc(CNC2CCN(C)CC2)cc1 | > 1000 nM |
| CC(C)c1cc(-n2nnc(C(=O)N3CCOCC3)c2-c2ccc(CN3CCOCC3)cc2)c(O)cc1O | > 1000 nM |
| CC(C)c1cc(-n2cc(-c3ccc(CN4CCN(c5ccccc5)CC4)cc3)nn2)c(O)cc1O | > 1000 nM |
| CCNC(=O)c1nnn(-c2cc(C(C)C)c(O)cc2O)c1-c1ccc(CNCCCN(CC)CC)cc1 | 412 nM |
| CCNC(=O)c1nnn(-c2cc(C(C)C)c(OC(C)=O)cc2OC(C)=O)c1-c1ccc(CN2CCOCC2)cc1 | 6.5 nM |
| CC(C)c1cc(-n2cc(-c3ccc(CN4CCN(Cc5ccccc5)CC4)cc3)nn2)c(O)cc1O | > 1000 nM |
| CCNC(=O)c1nnn(-c2cc(C(C)C)c(O)cc2O)c1-c1ccc(CN2CCCCC2)cc1 | 6 nM |
| CCCCCCCNC(=O)c1nnn(-c2cc(C(C)C)c(O)cc2O)c1-c1ccc(CN2CCOCC2)cc1 | 45 nM |
| CCNC(=O)c1nnn(-c2cc(C(C)C)c(O)cc2O)c1-c1ccc(CNCCN(CC)CC)cc1 | 200 nM |
| CCNC(=O)c1nnn(-c2cc(C(C)C)c(O)cc2O)c1-c1ccc(CN2CCCC2)cc1 | 3 nM |
| CCNC(=O)c1nnn(-c2cc(C(C)C)c(O)cc2O)c1-c1ccc(CNC2CCCCC2)cc1 | 15 nM |
| CC(C)c1cc(-n2nnc(C(=O)N[C@H](C(=O)O)C(C)C)c2-c2ccc(CN3CCOCC3)cc2)c(O)cc1O | > 1000 nM |
| CCNC(=O)c1nnn(-c2cc(C(C)C)c(O)cc2O)c1-c1ccc(CNCCN2CCOCC2)cc1 | 140 nM |

Target: Heat shock protein HSP 90-beta (Homo sapiens) (UniProt P08238)
Test: Inhibition of HSP90 in human A431 cells overexpressing EGFR assessed as downregulation of EGFR protein expression after 24 hrs by Western blot analysis
Assay type: cell-based
Details: A-431
Summary of the method: as §1

| SMILES | inhibition |
| --- | --- |
| CCNC(=O)c1nnn(-c2cc(C(C)C)c(O)cc2O)c1-c1ccc(CN(CC)CC)cc1 | Dose-dependent effect |
| CCNC(=O)c1nnn(-c2cc(C(C)C)c(O)cc2O)c1-c1ccc(CNCC2CCCCC2)cc1 | Dose-dependent effect |
| CC(C)c1cc(-n2nnc(C(=O)NC3CCCC3)c2-c2ccc(CN3CCOCC3)cc2)c(O)cc1O | Dose-dependent effect |
| CCNC(=O)c1nnn(-c2cc(C(C)C)c(OC(C)=O)cc2OC(C)=O)c1-c1ccc(CN2CCOCC2)cc1 | Dose-dependent effect |
| CCNC(=O)c1nnn(-c2cc(C(C)C)c(O)cc2O)c1-c1ccc(CN2CCCCC2)cc1 | Dose-dependent effect |
| CCNC(=O)c1nnn(-c2cc(C(C)C)c(O)cc2O)c1-c1ccc(CNCCN2CCOCC2)cc1 | Dose-dependent effect |

Target: Heat shock protein HSP 90-beta (Homo sapiens) (UniProt P08238)
Test: Inhibition of HSP90 in human A431 cells overexpressing EGFR assessed as downregulation of AKT protein expression after 24 hrs by Western blot analysis
Assay type: cell-based
Details: A-431
Summary of the method: as §1

| SMILES | inhibition |
| --- | --- |
| CCNC(=O)c1nnn(-c2cc(C(C)C)c(O)cc2O)c1-c1ccc(CN(CC)CC)cc1 | Dose-dependent effect |
| CCNC(=O)c1nnn(-c2cc(C(C)C)c(O)cc2O)c1-c1ccc(CNCC2CCCCC2)cc1 | Dose-dependent effect |
| CC(C)c1cc(-n2nnc(C(=O)NC3CCCC3)c2-c2ccc(CN3CCOCC3)cc2)c(O)cc1O | Dose-dependent effect |
| CCNC(=O)c1nnn(-c2cc(C(C)C)c(OC(C)=O)cc2OC(C)=O)c1-c1ccc(CN2CCOCC2)cc1 | Dose-dependent effect |
| CCNC(=O)c1nnn(-c2cc(C(C)C)c(O)cc2O)c1-c1ccc(CN2CCCCC2)cc1 | Dose-dependent effect |
| CCNC(=O)c1nnn(-c2cc(C(C)C)c(O)cc2O)c1-c1ccc(CNCCN2CCOCC2)cc1 | Dose-dependent effect |

Target: Heat shock protein HSP 90-alpha (Homo sapiens, UniProt P07900)
Test: Displacement of GM-FITC from full-length recombinant human Hsp90-alpha after 4 hrs by fluorescence polarization assay
Details: not given

| SMILES | IC50 |
| --- | --- |
| CCNC(=O)c1nnn(-c2cc(C(C)C)c(O)cc2O)c1-c1ccc(CN(CC)CC)cc1 | 25 nM |
| CCNC(=O)c1nnn(-c2cc(C(C)C)c(O)cc2O)c1-c1ccc(CNCC2CCCCC2)cc1 | < 5 nM |
| CC(C)c1cc(-n2nncc2-c2ccc(CN3CCOCC3)cc2)c(O)cc1O | 35 nM |
| CCNC(=O)c1nnn(-c2cc(C(C)C)c(O)cc2O)c1-c1ccc(CN2CCC[C@H](O)C2)cc1 | 23 nM |
| CCNC(=O)c1nnn(-c2cc(C(C)C)c(O)cc2O)c1-c1ccc(CN2CC[C@H](N(C)C)C2)cc1 | 13 nM |
| CCNC(=O)c1nnn(-c2cc(C(C)C)c(O)cc2O)c1-c1ccc(Cn2ccnc2)cc1 | 23 nM |
| CCNC(=O)c1nnn(-c2cc(C(C)C)c(O)cc2O)c1-c1ccc(CN2CCCCC2CCO)cc1 (stereo unspecified) | 10 nM |
| CCNC(=O)c1nnn(-c2cc(C(C)C)c(O)cc2O)c1-c1ccc(CN2CCC[C@@H](O)C2)cc1 | 30 nM |
| CC(C)c1cc(-n2nncc2-c2ccc(CN3CCN(c4ccccc4)CC3)cc2)c(O)cc1O | 36 nM |
| CC(C)c1cc(-n2nnc(C(=O)NC3CCCCC3)c2-c2ccc(CN3CCOCC3)cc2)c(O)cc1O | 95 nM |
| CCNC(=O)c1nnn(-c2cc(C(C)C)c(O)cc2O)c1-c1ccc(CN2CCC(N(C)C)CC2)cc1 | < 5 nM |
| CC(C)c1cc(-n2nncc2-c2ccc(CN3CCN(Cc4ccccc4)CC3)cc2)c(O)cc1O | 27 nM |
| CC(C)c1cc(-n2nnc(C(=O)NC3CCCC3)c2-c2ccc(CN3CCOCC3)cc2)c(O)cc1O | 27 nM |
| CC(C)c1cc(-n2nncc2-c2ccc(CN3CCCC(O)C3)cc2)c(O)cc1O (stereo unspecified) | 37 nM |
| CC(C)c1cc(-n2nnc(C(=O)NCCCl)c2-c2ccc(CN3CCOCC3)cc2)c(O)cc1O | 17 nM |
| CCNC(=O)c1nnn(-c2cc(C(C)C)c(O)cc2O)c1-c1ccc(CN2CCN(C)CC2)cc1 | < 5 nM |

| SMILES | IC50 |
| --- | --- |
| CCNC(=O)c1nnn(-c2cc(C(C)C)c(O)cc2O)c1-c1ccc(CN(CC)CCO)cc1 | < 5 nM |
| CCNC(=O)c1nnn(-c2cc(C(C)C)c(O)cc2O)c1-c1ccc(CN2CCNCC2)cc1 | < 5 nM |
| CCNC(=O)c1nnn(-c2cc(C(C)C)c(O)cc2O)c1-c1ccc(CNC2CCN(C)CC2)cc1 | 32 nM |
| CC(C)c1cc(-n2nnc(C(=O)N3CCOCC3)c2-c2ccc(CN3CCOCC3)cc2)c(O)cc1O | 270 nM |
| CC(C)c1cc(-n2cc(-c3ccc(CN4CCN(c5ccccc5)CC4)cc3)nn2)c(O)cc1O | 320 nM |
| CCNC(=O)c1nnn(-c2cc(C(C)C)c(O)cc2O)c1-c1ccc(CNCCCN(CC)CC)cc1 | 12 nM |
| CCNC(=O)c1nnn(-c2cc(C(C)C)c(OC(C)=O)cc2OC(C)=O)c1-c1ccc(CN2CCOCC2)cc1 | > 1000 nM |
| CC(C)c1cc(-n2cc(-c3ccc(CN4CCN(Cc5ccccc5)CC4)cc3)nn2)c(O)cc1O | 295 nM |
| CCNC(=O)c1nnn(-c2cc(C(C)C)c(O)cc2O)c1-c1ccc(CN2CCCCC2)cc1 | 21 nM |
| CCCCCCCNC(=O)c1nnn(-c2cc(C(C)C)c(O)cc2O)c1-c1ccc(CN2CCOCC2)cc1 | 33 nM |
| CCNC(=O)c1nnn(-c2cc(C(C)C)c(O)cc2O)c1-c1ccc(CNCCN(CC)CC)cc1 | 15 nM |
| CCNC(=O)c1nnn(-c2cc(C(C)C)c(O)cc2O)c1-c1ccc(CN2CCCC2)cc1 | < 5 nM |
| CCNC(=O)c1nnn(-c2cc(C(C)C)c(O)cc2O)c1-c1ccc(CNC2CCCCC2)cc1 | 6.8 nM |
| CC(C)c1cc(-n2nnc(C(=O)N[C@H](C(=O)O)C(C)C)c2-c2ccc(CN3CCOCC3)cc2)c(O)cc1O | 181 nM |
| CCNC(=O)c1nnn(-c2cc(C(C)C)c(O)cc2O)c1-c1ccc(CNCCN2CCOCC2)cc1 | 14.8 nM |

— ChEMBL document CHEMBL3232837, “Synthesis and evaluation of new Hsp90 inhibitors based on a 1,4,5-trisubstituted 1,2,3-triazole scaffold” (J Med Chem, 2014)
